Hits are enriched below; roughly 1.4% of the tested compounds scored in any of these assays.
HKDC1 inh = HKDC1 (human) hexokinase inhibition. hit rate 0.16% among 340,000. recombinant HKDC1, G6PDH/diaphorase resazurin coupled fluorescence. inhibition, % at 20 µM;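 active = inhibition above about 35% when tested at 20 µM, limit read from the data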
Target sequence (Q2TB90 whole entry, looked up): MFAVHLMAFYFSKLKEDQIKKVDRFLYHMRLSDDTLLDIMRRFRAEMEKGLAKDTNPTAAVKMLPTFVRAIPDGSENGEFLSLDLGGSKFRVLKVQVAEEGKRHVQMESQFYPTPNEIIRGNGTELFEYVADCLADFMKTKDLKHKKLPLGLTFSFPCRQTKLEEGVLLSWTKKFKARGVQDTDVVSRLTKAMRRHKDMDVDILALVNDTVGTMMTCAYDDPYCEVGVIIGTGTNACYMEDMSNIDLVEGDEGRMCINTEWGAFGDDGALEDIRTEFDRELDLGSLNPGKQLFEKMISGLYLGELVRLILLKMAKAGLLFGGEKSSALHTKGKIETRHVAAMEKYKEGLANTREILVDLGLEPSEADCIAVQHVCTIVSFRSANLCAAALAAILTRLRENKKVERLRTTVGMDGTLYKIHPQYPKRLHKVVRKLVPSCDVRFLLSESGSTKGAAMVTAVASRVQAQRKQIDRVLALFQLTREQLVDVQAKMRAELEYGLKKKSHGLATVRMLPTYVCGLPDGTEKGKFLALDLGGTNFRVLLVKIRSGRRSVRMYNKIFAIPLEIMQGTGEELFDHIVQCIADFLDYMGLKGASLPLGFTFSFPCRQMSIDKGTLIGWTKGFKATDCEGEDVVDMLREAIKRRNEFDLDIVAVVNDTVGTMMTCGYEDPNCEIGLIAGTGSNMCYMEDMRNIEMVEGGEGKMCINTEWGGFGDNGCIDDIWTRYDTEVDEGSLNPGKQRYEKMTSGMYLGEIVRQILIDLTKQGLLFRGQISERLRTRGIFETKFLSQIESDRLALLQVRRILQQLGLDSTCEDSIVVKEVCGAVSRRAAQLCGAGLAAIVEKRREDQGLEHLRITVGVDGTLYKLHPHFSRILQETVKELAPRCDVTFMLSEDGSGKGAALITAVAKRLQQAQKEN
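Material: recombinant HKDC1 hexokinase; Amount: HKDC1 at 5 µg/mL; Medium: Tris pH 8.0 buffer with MgCl2, Tween-20, BSA, BME; Schedule: 90 min reaction incubation at room temperature, dark; Technique: coupled resazurin fluorescence, excitation 525 nm, emission 613 nm.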
APOBEC3G inh = APOBEC3G (human) deaminase inhibition. Q9HC16. recombinant A3G, ssDNA deamination FAM/TAMRA fluorescence. inhibition, % at 20 µM. hit rate 0.28% among 330,000. AID 493012;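 active = inhibition of at least 40% at 20 µM, with no more than 30% in the related APOBEC3A deaminase screen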
A3A deaminase = human APOBEC3A DNA deaminase inhibition. P31941. recombinant A3A, FAM/TAMRA ssDNA deamination fluorescence. inhibition, % at 20 µM. hit rate 0.41% among 330,000. AID 493011;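 active = at least 40% inhibition at 20 µM here, with at most 30% in a related deaminase screen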
iPSC survival up = hiPSC single-cell survival enhancement; survival enhancement, % at 20 µM; AID 602274; hit rate 0.044% among 360,000; ATPlite luminescence; 100% = ROCK inhibitor wells, 0% = DMSO; in the data active = survival enhancement above about 18%;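 note: cells exposed to compounds for 16 hours before the ATP read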
PfG6PD inh = PfG6PD (Plasmodium falciparum) enzyme inhibition; PfGluPho enzyme, NADPH resazurin-diaphorase fluorescence; hit rate 0.78% among 350,000; inhibition, % at 20 µM;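 active = inhibition reaching at least a set limit at 20 µM in the primary screen, cut at about 59% in these data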
PfG6PD confirm = confirmation of Plasmodium falciparum G6PD inhibitors | AID 504753 | shares compounds with PfG6PD inh | inhibition, % at 20 µM | recombinant PfGluPho, NADPH-diaphorase-resazurin fluorescence | hit rate 34% among 2,400;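 active = inhibition of at least 50% at 20 µM in any single replicate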
Diaphorase 10uM = diaphorase inhibition or oxidation at 10 uM NADPH | shares compounds with PfG6PD inh | diaphorase-coupled resazurin reduction, fluorescence, NADPH 10 uM | inhibition, % at 20 µM | hit rate 39% among 820;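 active = average inhibition reaching 50% or more with the compound at 20 µM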;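 note: resorufin red fluorescence formed as diaphorase reduces resazurin using NADPH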
Diaphorase 30uM = counter-screen for P. falciparum G6PD inhibitors: diaphorase inhibitors, oxidizers; Diaphorase/resazurin coupled assay, resorufin fluorescence, 30 uM NADPH; inhibition, % at 20 µM; hit rate 29% among 820; shares compounds with PfG6PD inh;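 active = inhibition averaging 50% or more, tested at 20 µM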
Hits are given with their value; - = inactive; . = no result given.

SMILES	HKDC1 inh	APOBEC3G inh	A3A deaminase	iPSC survival up	PfG6PD inh	PfG6PD confirm	others
CN1CCN(C(=S)c2ccc(N(C)C)cc2)CC1	-	-	-	-	-	.
COc1ccccc1N(C(C)=O)C1=C(Cl)C(=O)c2ccccc2C1=O	.	.	.	-	123.3	115.4	Diaphorase 10uM=92.0;Diaphorase 30uM=92.4
c1cc2c(cc1NC1CCCCCC1)OCO2	-	-	-	-	62.4	60.6	Diaphorase 10uM=-;Diaphorase 30uM=-
COC(=O)CN(c1ccc(C)c(Cl)c1)S(C)(=O)=O	-	-	-	-	-	.
O=C1C=CC(=O)N1CCNc1ncc(C(F)(F)F)cc1Cl	-	-	-	-	79	66	Diaphorase 10uM=-;Diaphorase 30uM=-
COCc1cc(C)nc(N/N=C/c2ccc(-c3ccc(Cl)cc3[N+](=O)[O-])o2)c1C#N	-	.	.	-	-	.
CS(=O)(=O)c1ccc(Nc2nc(C(N)c3ccccc3Cl)cs2)cc1 (stereo not drawn)	.	.	.	-	.	.
O=C(Cn1ccc(=O)[nH]c1=O)c1ccc([N+](=O)[O-])o1	.	.	.	-	59	-
CCc1nc2ccc(C(=O)NCCNC(C)=O)cn2c1N(C)CCCc1ccccc1	.	.	.	-	.	.
CC(C)c1nnc(NC(=O)c2cccc(-n3cnnn3)c2)s1	-	-	-	-	76	56	Diaphorase 10uM=53;Diaphorase 30uM=-
Cc1c(Cl)cccc1NC(=O)CN(C1CCCCC1)S(C)(=O)=O	-	-	-	-	-	.
COCCCN1C(=O)/C(=C/c2ccc(CNS(=O)(=O)c3ccccc3)o2)C(C(=O)OC)=C1C	-	-	-	-	-	.
N=c1n(CCN2CCCCC2)c2ccccc2n1CC(=O)c1ccc(Cl)c(Cl)c1	-	-	-	-	93	-
CCN1CCN(C(=S)c2ccc(Br)cc2)CC1	-	-	-	-	-	.
COc1ccc(Nc2nnc(SCc3cc(=O)n4ccsc4n3)s2)cc1	-	-	-	-	82	-
COc1ccc(N(CC(=O)Nc2ccccc2C(N)=O)S(=O)(=O)c2ccc(C)c([N+](=O)[O-])c2)cc1	-	-	-	-	-	.
Clc1ccccc1-c1nn2c(COc3ccccc3)nnc2s1	-	-	-	-	-	.
CCCCOC(=O)C1=C(C)Nc2ncnn2C1c1ccc(OC)c(OC)c1 (stereo not drawn)	-	-	-	-	-	.
COc1ccc(Nc2cc(C)c3ccc(O)cc3n2)cc1	-	-	-	-	72	-
O=C(CSCc1ccc(Cl)cc1)N/N=C/c1ccco1	-	-	-	-	60	-
CN1CCN(C(=S)c2ccc(Br)cc2)CC1	-	-	-	-	59.2	60.6	Diaphorase 10uM=-;Diaphorase 30uM=-
CN(CC(=O)Nc1ccccc1Cl)C(=O)COC(=O)/C=C/c1cccc(C(F)(F)F)c1	-	-	-	-	79	-
O=C(Nc1nccs1)c1cccc(NC(=O)C(F)(F)F)c1	-	-	-	-	-	.
Cc1nnc(SCC(=O)Nc2ccc3c(c2)OCCO3)n1N	-	-	-	-	-	.
C=CCSc1nnc(NC(=O)c2ccc3c(c2)OCCO3)s1	.	.	.	-	99	-
SMILES	HKDC1 inh	APOBEC3G inh	A3A deaminase	iPSC survival up	PfG6PD inh	PfG6PD confirm	others
Cc1ccsc1/C=N/NC(=O)CSCc1ccc(Cl)cc1	-	-	-	-	114	65	Diaphorase 10uM=78;Diaphorase 30uM=58
CCn1c(SCC(=O)Nc2ccc(C)cc2)nnc1-c1cnccn1	-	-	-	-	68	-
O=C1Nc2cc(C(=O)NCCCN3CCCC3)ccc2S/C1=C\c1ccccc1	-	-	-	-	105.0	98.1	Diaphorase 10uM=-;Diaphorase 30uM=-
CCN(CC)c1ccc(C(=C2C=CC(=[N+](CC)CC)C=C2)c2ccccc2)cc1	-	.	.	-	100	68	Diaphorase 10uM=-;Diaphorase 30uM=-
CC1CCc2c(sc(NC(=O)CCCn3cnc([N+](=O)[O-])n3)c2C(N)=O)C1 (stereo not drawn)	-	-	-	-	-	.
C=CCn1c(SCC(=O)Nc2ccc(OC)cc2)nnc1-c1cnccn1	-	-	-	-	64	-
CCNS(=O)(=O)c1ccc(NC(=O)Cc2ccc(F)cc2)cc1	-	-	-	-	-	.
Cc1ccc(/C=C/C(=O)N2CCN(S(=O)(=O)c3cccs3)CC2)o1	-	-	-	-	73	-
CC1(OC(=O)C2CCCC2)C(=O)C=C2C=C(c3ccsc3)N(C3CCCC3)C=C2C1=O (stereo not drawn)	-	-	-	-	63	-
CSc1nc2c(c(=O)[nH]c(=O)n2C)n1Cc1ccccc1Cl	-	-	-	-	-	.
Cc1cc([N+](=O)[O-])nn1CCCC(=O)Nc1sc2c(c1C(N)=O)CCCC2	-	-	-	-	67.0	-
Cc1cccc(C(=O)Nc2ccc3c(c2)ncn3C)c1	-	-	-	-	-	.
COc1ccc(NC(=O)/C(Cl)=C(/Cl)S(=O)Cc2ccccc2)cn1 (stereo not drawn)	-	-	-	-	-	.
O=C(Nc1ccccc1)c1cc2ccccc2s1	-	.	.	-	71	-
CC1(OC(=O)C2CCCC2)C(=O)C=C2C=C(c3ccsc3)N(CCCCO)C=C2C1=O (stereo not drawn)	-	-	-	-	66	-
Fc1ccc(C2C3=C(Nc4ncnn42)c2ccccc2OC3c2ccncc2)cc1 (stereo not drawn)	-	-	-	-	61	-
C=C(C)COc1ccc(-c2ncnc(C(F)(F)F)c2-c2ccc(OC)cc2)c(O)c1	-	-	-	-	70.5	-
Nc1ccc(N2CCCCC2)c(S(=O)(=O)Nc2ccccc2Cl)c1	-	-	-	-	-	.
O=C(/C=C/c1ccco1)N1CCN(S(=O)(=O)c2cccs2)CC1	-	-	-	-	-	.
Cc1cc(C(=O)CSc2nnc(C3CC3)n2C2CC2)c(C)n1C(C)C	-	-	-	-	-	-
CC(C(=O)NCCCc1ccccc1)n1cccc1C(=O)c1ccccc1 (stereo not drawn)	-	-	-	-	-	.
O=C(c1ccco1)N1CCN(C(=O)c2ccc(-c3ccc([N+](=O)[O-])cc3)o2)CC1	-	-	-	-	64	-
CC(C)COc1ccc(C(=O)Nc2cc(S(=O)(=O)N3CCOCC3)ccc2N2CCCC2)cc1	-	-	-	-	-	.
Nn1c(-c2ccco2)n[nH]c1=S	-	-	-	-	-	.
O=C(CC1SC2=NCCN2C1=O)Nc1ccc(Br)cc1 (stereo not drawn)	-	-	-	-	-	.
CC1(c2ccc([N+](=O)[O-])cc2)Nc2ccccc2S1 (stereo not drawn)	-	-	-	-	72	-
Cc1ccc2cc(CN(CC3CCCO3)C(=O)c3cccs3)c(=O)[nH]c2c1 (stereo not drawn)	-	-	-	-	-	.
Nc1c(C(=O)Nc2ccc(F)cc2)sc(=S)n1-c1ccccc1F	-	-	-	-	99	56	Diaphorase 10uM=-;Diaphorase 30uM=-
CCC1S/C(=N/C(=O)NC2CCCCC2)NC1=O (stereo not drawn)	-	-	-	-	-	.

Source: PubChem BioAssay
